Among the data in ChEMBL document CHEMBL2429733, “Meroterpenoids with diverse ring systems from the sponge-associated fungus Alternaria sp. JJY-32” (J Nat Prod, 2013) are Activity and IC50 values, retold here.

In one assay the test system is HL-60. In words: Cytotoxicity against human HL60 cells. Format: functional, cell-based. The procedure, abridged:
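Growth of human tumour cells measured by the MTT or SRB method, with adriamycin as the positive control.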

A short description of assay [1]: Inhibition of LPS-induced NF-kappaB (unknown origin) activation transfected in mouse RAW264.7 cells preincubated for 2 hrs followed by LPS challenge measured after 4 hrs by luciferase reporter gene assay. Format: cell-based. The procedure, abridged:
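RAW264.7 cells were seeded at 2.5 × 10^5 per well and held at 37 °C for 24 h. They were then transiently transfected with pNF-κB-Luc plasmid (0.5 μg/well) using lipofectamine 2000. After 24 h, compounds were added for 2 h, then LPS (0.1 μg/mL) for a further 4 h. Read-out was Steady-Glo luciferase, with PDTC as the positive control, and IC50 was derived.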
A general note: In a reporter assay the amount or activity of a reporter protein is the signal.

Another assay concerns A549. In words: Cytotoxicity against human A549 cells.

SMILES strings stand for the structures. Counter-ions that a name gives are not always drawn. The source made the active and inactive calls. The calls are words filed in the database; no cut-off is given here. Some results are limits rather than exact numbers.

In general, IC50 refers to the concentration needed to halve the response being measured. As to `C/C(=C\CC[C@]1(C)OC2=C(C[C@@H]1O)C(=O)CC[C@H]2O)CC/C=C(\C)C(=O)O`, the outcome in the assay on HL-60 was inactive. Besides, the IC50 in assay [1] is greater than 100 µM.
The matching figures for `C/C(=C\CC[C@@H](C)C1=CC[C@@]2(C)OC3=C(C[C@@H]12)C(=O)[C@H](O)CC3)CO`: “inactive” and 50 µM.
The matching figures for `CO[C@@H]1C[C@H](O)C(O)=C(C/C=C(\C)CC/C=C(\C)CC/C=C(\C)C(=O)O)C1=O`: “inactive” and 58 µM.
As to `CC(C)=CCC[C@H](C)[C@@H]1CC[C@](C)(O)[C@]12CC1=C(O2)[C@H](O)CCC1=O` [TRICYCLOALTERNARENE A], the outcome in the assay with HL-60 was inactive. In addition, inhibition in assay [1] was half-maximal at 52 µM (IC50).
For `C/C(=C\CC[C@](C)(O)[C@@H]1CC2=C(CC[C@@H](O)C2=O)O1)CC[C@@H](O)C(C)(C)O` the same measures were “inactive” and 70 µM.
The matching figures for `C/C(=C\Cc1cc(C(=O)O)cc(O)c1O)CC/C=C(\C)CC[C@@H](O)C(C)(C)O` [(+)-MONOCYCLOALTERNARENE B]: “inactive” and 47 µM.
Turning to `C/C(=C\CC[C@]1(C)OC2=C(C[C@@H]1O)C(=O)[C@H](O)CC2)CC/C=C(\C)C(=O)O`, the result in the assay on HL-60 was inactive. Further, the IC50 in assay [1] was greater than 100 µM.
For `COc1ccc(O)c(C/C=C(\C)CC/C=C(\C)CC[C@@H](O)C(C)(C)O)c1O` [(+)-MONOCYCLOALTERNARENE A] the same measures were “inactive” and 45 µM.
For `C/C(=C\CC[C@](C)(O)[C@@H]1CC2=C(O1)[C@H](O)CCC2=O)CC/C=C(\C)C(=O)O` the same measures were “inactive” and 67 µM.
The matching figures for `CO[C@@H]1C[C@H](O)C2=C(C[C@H]3[C@H](C(C)(O)CCC=C(C)C)CC[C@@]3(C)O2)C1=O` (stereo partly drawn) [TRICYCLOALTERNARENE B]: “inactive” and 76 µM.
Regarding `CC(C)=CCCC(C)(O)[C@@H]1CC[C@@]2(C)OC3=C(C[C@@H]12)C(=O)CC[C@H]3O` (stereo partly drawn) [TRICYCLOALTERNARENE C], in the assay with HL-60, the result was inactive. In addition, the midpoint of inhibition in assay [1], the IC50, lay at 75 µM.
With `C/C(C=O)=C\CC[C@@H](C)C1=CC[C@@]2(C)OC3=C(C[C@@H]12)C(=O)[C@H](O)CC3`, in the assay with HL-60, the outcome was inactive. This molecule registered a 50% inhibitory concentration (IC50) in assay [1] of 39 µM.
The matching figures for `CO[C@@H]1C[C@H](O)C(O)=C(C/C=C(\C)CC/C=C(\C)CCCC(C)C(=O)O)C1=O` (stereo partly drawn): “inactive” and 42 µM.
For `C/C(=C\CC[C@](C)(O)[C@@H]1CC2=C(CC[C@@H](O)C2=O)O1)CC/C=C(\C)C(=O)O` the same measures were “inactive” and 85 µM.
In assay [1], `S=C(S)N1CCCC1` [PYRROLIDINE DITHIOCARBAMIC ACID, AMMONIUM SALT] returned an IC50 of 3 µM.
As to `COc1cccc2c1C(=O)c1c(O)c3c(c(O)c1C2=O)C[C@@](O)(C(=O)CO)C[C@@H]3O[C@H]1C[C@H](N)[C@H](O)[C@H](C)O1` [DOXORUBICIN], the IC50 with A549 came to 0.35 µM; in the assay on HL-60, 0.09 µM.
In the case of `CC(C)=CCC[C@](C)(O)[C@H](O)CC[C@](C)(O)[C@@H]1CC2=C(CC[C@@H](O)C2=O)O1`, the outcome with HL-60 was inactive. This molecule also yielded an IC50 in assay [1] of 62 µM.
